# Test results published in ChEMBL document CHEMBL4428066, “Small Molecule Reversible Inhibitors of Bruton's Tyrosine Kinase (BTK): Structure-Activity Relationships Leading to the Identification of 7-(2-Hydroxypropan-2-yl)-4-[2-methyl-3-(4-oxo-3,4-dihydroquinazolin-3-yl)phenyl]-9H-carbazole-1-carboxamide (BMS-935177)” (J Med Chem, 2016).
# Calls of active or inactive are those of the source. The rule behind the calls is not given here.
# Experiments:
# [1] = molecular target: T1, Tyrosine-protein kinase BTK (Homo sapiens, UniProt Q06187); assay: Inhibition of His-tagged full length human recombinant BTK expressed in baculovirus using fluoresceinated peptide substrate after 60 mins by fluorescent electrophoretic separation
# Homo sapiens = species on record: Homo sapiens; assay: Selectivity ratio of IC50 for GST-tagged human recombinant LCK using FITC-AHAEGIYLFKKK-NH2 as substrate to IC50 for His-tagged full length human recombinant BTK expressed in baculovirus
# In short: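 Fold selectivity is the LCK enzyme IC50 divided by the BTK enzyme IC50. The footnotes give each IC50 as the mean of three (or at least three) determinations, with some as single determinations.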
# [2] = molecular target: T1, Tyrosine-protein kinase BTK; assay: Inhibition of BTK in human RamosB cells assessed as suppression of BCR/anti-IgM stimulated calcium flux pre-incubated for 1 hr followed by BCR/anti-IgM stimulation; format: cell-based
# [3] = Permeability of the compound at pH 7 by PAMPA; format: ADME; details: for Papp: read-out: permeability
# [4] = Cmax in Balb/C mouse at 10 mg/kg, po; format: ADME, organism-based; parameters: dose 10 mg/kg, route oral; details: in vivo
# In short: (§1)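 Male Balb/C mice dosed orally once at 10 mg/kg in PEG300/TPGS/ethanol (90/5/5 v/v/v).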
# [5] = AUC (0 to 24 hrs) in Balb/C mouse at 10 mg/kg, po; format: ADME, organism-based; parameters: time < 24 hr, dose 10 mg/kg, route oral; details: in vivo; in short: as §1
# [6] = Drug metabolism in rat liver microsomes assessed as aniline metabolite formation; format: ADME, Microsome
# In short: (§2)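 Compounds were incubated with human or rat liver microsomes. Metabolites were profiled for hydrolysis to the aniline and, where applicable, for N-dealkylation giving the bis-aniline.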
# [7] = Drug metabolism in rat liver microsomes assessed as bis-aniline metabolite formation; format: ADME, Microsome; in short: as §2
# [8] = Drug metabolism in human liver microsomes assessed as bis-aniline metabolite formation; format: ADME, Microsome; in short: as §2
# [9] = Drug metabolism in human liver microsomes assessed as aniline metabolite formation; format: ADME, Microsome; in short: as §2
# [10] = Toxicity in mouse administered orally as multiple day dosing schedule; details: in vivo, po
# Mus musculus = assay: Decrease in anti-KLH IgM titers in chronic Balb/C mouse KLH antibody response model at 30 mg/kg, po administered through oral gavage after 14 days by ELISA; format: functional, organism-based; details: in the assay text read “IgG” for “IgM”
# In short: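 Chronic KLH challenge model in mice with compound given by mouth. Anti-KLH IgM appears in the first week after challenge. Switching to IgG anti-KLH is evident by day 14.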
# [11] = Stability in mouse liver microsomes; format: ADME, Microsome
# T1 sequence (Q06187 whole entry): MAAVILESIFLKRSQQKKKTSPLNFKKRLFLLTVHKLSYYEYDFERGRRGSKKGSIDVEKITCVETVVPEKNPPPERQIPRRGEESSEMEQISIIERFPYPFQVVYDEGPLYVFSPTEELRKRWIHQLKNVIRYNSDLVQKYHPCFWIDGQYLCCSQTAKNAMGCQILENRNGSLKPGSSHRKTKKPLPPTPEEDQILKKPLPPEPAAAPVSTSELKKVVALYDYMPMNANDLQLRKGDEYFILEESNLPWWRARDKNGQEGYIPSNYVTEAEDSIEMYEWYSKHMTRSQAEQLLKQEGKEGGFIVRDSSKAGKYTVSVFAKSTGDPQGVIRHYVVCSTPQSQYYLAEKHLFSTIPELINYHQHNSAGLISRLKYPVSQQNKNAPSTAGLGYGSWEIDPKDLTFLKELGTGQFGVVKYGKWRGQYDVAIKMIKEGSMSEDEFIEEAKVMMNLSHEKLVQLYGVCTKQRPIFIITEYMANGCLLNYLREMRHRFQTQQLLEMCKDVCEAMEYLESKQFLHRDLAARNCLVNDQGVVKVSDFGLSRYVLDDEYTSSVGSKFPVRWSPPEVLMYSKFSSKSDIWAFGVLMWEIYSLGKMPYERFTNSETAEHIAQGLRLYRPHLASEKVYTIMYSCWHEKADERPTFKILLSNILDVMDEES
IC50 [1],Ratio IC50 (Homo sapiens),IC50 [2],Papp [3],Cmax [4],AUC(0-t) at 24 h [5],permeability [3],Drug metabolism [6],Drug metabolism [7],Drug metabolism [8],Drug metabolism [9],Stability [11],Compound,Activity [10],Activity (Mus musculus)
3 nM,33,26 nM,–,–,–,–,–,–,–,–,–,Cc1c(-c2ccc(C(N)=O)c3[nH]c4cc(C(C)(C)O)ccc4c23)cccc1N1CCc2ccccc2C1=O,–,–
2 nM,48,48 nM,–,4.41 µM,41 µM·h,–,–,–,–,–,Stable,Cc1c(-c2ccc(C(N)=O)c3[nH]c4cc(C(C)(C)O)ccc4c23)cccc1N1Cc2ccc(F)cc2C1=O,–,inactive
2 nM,89,24 nM,–,8.06 µM,120 µM·h,–,–,–,–,–,–,Cc1c(-c2ccc(C(N)=O)c3[nH]c4cc(C(C)(C)O)ccc4c23)cccc1-n1cnc2cc(F)ccc2c1=O,–,–
2 nM,88,34 nM,–,6.85 µM,63 µM·h,–,–,–,–,–,–,Cc1c(-c2ccc(C(N)=O)c3[nH]c4cc(C(C)(C)O)ccc4c23)cccc1-n1cnc2c(F)cccc2c1=O,–,–
5 nM,44,144 nM,–,–,–,–,–,–,–,–,–,Cc1c(-c2ccc(C(N)=O)c3[nH]c4cc(C(C)(C)O)ccc4c23)cccc1-n1ccc2ccccc2c1=O,–,–
5 nM,61,18 nM,–,6.74 µM,58 µM·h,–,–,–,–,–,–,Cc1c(-c2ccc(C(N)=O)c3[nH]c4cc(C(C)(C)O)ccc4c23)cccc1-n1cnc2cccc(F)c2c1=O,–,–
5 nM,25,154 nM,–,–,–,–,–,–,–,–,–,Cc1c(-c2ccc(C(N)=O)c3[nH]c4cc(C(C)(C)O)ccc4c23)cccc1N1Cc2ccccc2C1=O,–,–
7 nM,52,40 nM,–,9.77 µM,113 µM·h,–,–,–,–,–,–,Cc1c(-c2ccc(C(N)=O)c3[nH]c4cc(C(C)(C)O)ccc4c23)cccc1-n1cnc2ccc(F)cc2c1=O,–,–

# The remaining lines, values behind:
Compound,IC50 [1],Ratio IC50 (Homo sapiens),IC50 [2],Papp [3],Cmax [4],AUC(0-t) at 24 h [5],permeability [3],Drug metabolism [6],Drug metabolism [7],Drug metabolism [8],Drug metabolism [9],Stability [11],Activity [10],Activity (Mus musculus)
Cc1c(NC(=O)c2ccc(F)cc2)cccc1-c1ccc(C(N)=O)c2[nH]c3cc(C(=O)N4CCN(C)CC4)ccc3c12,5 nM,15,–,14.7 ×10⁻⁶ cm/s,0.09 µM,0.4 µM·h,–,–,–,–,–,–,–,–
Cc1c(NC(=O)c2ccc(F)cc2)cccc1-c1ccc(C(N)=O)c2[nH]c3cc(NC(C)C)ccc3c12,11 nM,61,–,–,7.96 µM,36 µM·h,Impermeable,Metabolite_Detected,Metabolite_Detected,Metabolite_Detected,Metabolite_Detected,–,Toxic,–
CC(C)(O)c1ccc2c(c1)[nH]c1c(C(N)=O)ccc(-c3cccc(-n4cnc5ccccc5c4=O)c3F)c12,–,–,–,–,2.1 µM,19 µM·h,–,–,–,–,–,–,–,–
Cc1c(NC(=O)c2ccc(F)cn2)cccc1-c1ccc(C(N)=O)c2[nH]c3cc(C(=O)N4CCN(C)CC4)ccc3c12,9 nM,9,–,58.7 ×10⁻⁶ cm/s,1.57 µM,5 µM·h,–,Metabolite_Detected,–,–,Metabolite_Detected,–,–,–
Cc1c(-c2ccc(C(N)=O)c3[nH]c4cc(C(=O)N5CCN(C)CC5)ccc4c23)cccc1N1Cc2ccccc2C1=O,5 nM,14,238 nM,–,0.178 µM,0.3 µM·h,–,–,–,–,–,–,–,–
Cc1c(-c2ccc(C(N)=O)c3[nH]c4cc(CO)ccc4c23)cccc1-n1cnc2ccccc2c1=O,3 nM,146,22 nM,–,4.65 µM,14 µM·h,–,–,–,–,–,–,–,–
